A selection: hits, their analogues and other compounds. The true share with any hit is near 5.6%.
aDG glyco up – alpha-DG glycosylation activation; AID 624168; activation, % at 10 µM; 0.22% of 360,000 active; Pro5-aDG cells, alpha-DG glycosylation AlphaScreen (IIH6); 0% Pro5, 100% B10-LARGE cell signal;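 active means activation of at least 8% versus controls, or a plate z-score of at least 8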;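 further: Pro5 are CHO cells carrying HIG-tagged alpha-DG that lacks glycosylation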
UPR XBP1 act – activators of adaptive arm of unfolded protein response (XBP1) | activation, % at 20 µM | CHO-XBP1 luciferase reporter, IRE1-XBP1 UPR activation, luminescence; percent of tunicamycin response, DMSO as zero | 0.33% of 330,000 active;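 active means versus positive control, 20 µM dose yields 30% or more activation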
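incubation = overnight seeding at 37 °C, 6 h compound treatment at 37 °C | assay system = CHO-XBP1 cells stably carrying IRE1-XBP1-driven luciferase reporter | input = 1000 cells per well | detection = luciferase luminescence | dosing = single point, 20 µM final compound, 1% DMSO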
MPTP block – blocks calcium-induced mitochondrial swelling | isolated mouse mitochondria, Ca2+ swelling absorbance, 30 min | inhibition, % at 10 µM | 1.4% of 360,000 active;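 active means inhibition of 50% or more, scaled per plate between neutral and stimulator controls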
CHOP inhibitor – CHOP inhibition in unfolded protein response | CHO-K1 CHOP-promoter luciferase, tunicamycin-induced, 15-18 h | inhibition, % at 10 µM | 3.8% of 220,000 active | AID 2732;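 active means compounds that reduced the stress-induced luciferase reporter signal by more than about 70% of percent inhibition, limit read from the data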
CHOP UPR activ – apoptotic UPR (CHOP) activation; CHO-CHOP luciferase reporter, luminescence; percent of tunicamycin response over DMSO baseline; activation, % at 10 µM; 0.34% of 330,000 active;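 active means at 10 µM dose, activation of 40% or more, normalized to positive control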
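Assay system: CHO cells with stable CHOP pathway luciferase reporter; Buffer or medium: F12 plus 10% serum; Times: 16-18 h cell attachment, then 6 h compound exposure, 37 °C; Signal: luciferase luminescence; Read-out basis: percent activation relative to tunicamycin control; Control set: tunicamycin high control, DMSO low control.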
NR3A LBD binder – modulates the human NR3A ligand-binding domain; NR3A LBD differential scanning fluorimetry, Tm shift; 0% = protein alone, 100% = glycine-bound protein; Tm shift relative to glycine control, % at 25 µM; 2.5% of 340,000 active;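 active means melting temperature shift of at least 10% of the positive control shift, at one fixed dose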
CHOP inh conf – confirmation of CHOP induction inhibitors; CHO-CHOP promoter luciferase reporter, tunicamycin-induced, luminescence; shares compounds with CHOP inhibitor; inhibition, % at 10 µM; 45% of 2,100 active;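 active means mean of three repeat readings of reporter signal inhibition above a set limit, cut at about 70% in these data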
UPR CHOP confirm – apoptotic UPR (CHOP) activation, confirmed; CHO-CHOP cells, CHOP-luciferase reporter luminescence; percent of tunicamycin response, DMSO as zero; activation, % at 10 µM; 64% of 1,000 active; AID 463112; shares compounds with CHOP UPR activ; in the data active means activation above about 33%
UPR XBP1 confirm – confirmation of adaptive unfolded protein response (XBP1) activators | shares compounds with UPR XBP1 act | CHO-XBP1 IRE1-XBP1 luciferase reporter, luminescence | activation, % at 20 µM | 63% of 1,000 active | AID 485299;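 active means reporter signal at least 30% of the positive control's activation in two or more of four replicate wells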
MPTP counter – mitochondrial membrane potential, counter-screen; inhibition, % at 10 µM; isolated mitochondria, Rhodamine 123 fluorescence; AID 624504; shares compounds with MPTP block; 78% of 5,000 active; in the data active means inhibition above about 22%
MPTP abs DR – dose response confirmation of mitochondrial permeability transition pore inhibitors; shares compounds with MPTP block; isolated mitochondria swelling, absorbance; IC50, µM; 58% of 780 active; AID 651561; in the data active means IC50 below about 20 µM
MPTP cs DR – MPTP inhibitor counter-screen activity, dose response; 49% of 780 active; shares compounds with MPTP block; IC50, µM; AID 651564; isolated mitochondria counterscreen, fluorescence read-out; in the data active means IC50 below about 80 µM
A number is an active result; 0 = inactive; - = no result given; ! = not confirmed by another sample.

SMILES	aDG glyco up	UPR XBP1 act	MPTP block	CHOP inhibitor	CHOP UPR activ	NR3A LBD binder	CHOP inh conf	MPTP counter	others
CC(C)OC(=O)c1ccc(NC(=S)NC(=O)c2cncc(Br)c2)cc1	0	0	0	-	0	0	-	-
O=C(CC1Sc2ccccc2NC1=O)NNc1cc(Cl)ccc1Cl (stereo not given)	0	-	0	-	-	0	-	-
Cc1ccc(C(C)C)c(OCc2ccc(C(=O)N/N=C/c3ccc(O)c(O)c3)cc2)c1	0	85.9	0	83.9	102.2	33.6	-	-	UPR CHOP confirm=56.9;UPR XBP1 confirm=54.4
COc1ccc(CNC(=O)CSc2nc(-c3ccccc3)cc(-c3cccs3)c2C#N)cc1	0	33.0	0	0	44.7	0	-	-	UPR CHOP confirm=0;UPR XBP1 confirm=0
COc1ccc(-c2nc(/C=C3\C(C)=Nc4ccccc43)c(O)o2)cc1	0	0	0	0	0	0	-	-
Cc1[nH]c2ccccc2c1C(=O)CSc1nccc(=O)[nH]1	0	0	0	0	0	0	-	-
CC(C)OC(=O)c1cccc2c1C(=O)c1ccccc1-2	0	0	0	0	0	0	-	-
O=C(Nc1ccc(Br)cc1)c1cc(-c2ccncc2)nc2ccccc12	0	122.0	0	-	66.9	0	-	-	UPR CHOP confirm=0;UPR XBP1 confirm=105.2
COc1ccc(C(=O)N/N=C(\C)c2ccccn2)cc1OC	0	0	0	-	355	0	-	-	UPR CHOP confirm=284
Cc1nc2cc(N=NC3=C(O)CCCC3=O)ccc2s1	0	0	0	0	0	0	-	-
CCCC(NCC(O)COc1ccc(-c2ccccc2)cc1)c1ccccc1 (stereo not given)	0	0	55	103	0	0	125	0	MPTP abs DR=4;MPTP cs DR=48
COC(=O)c1cc(NC(=S)Nc2cc(Cl)cc(Cl)c2)cc(C(=O)OC)c1	0	0	83	101	0	16	99	75
CN(CC(=O)Nc1c(Cl)cccc1Cl)C(=O)C1CCN(C(=O)Nc2ccccc2)CC1	0	0	0	-	0	0	-	-
COc1ccc(OC)c(NC(=O)c2ccc3c(=O)n(CCc4ccccc4)c(=S)[nH]c3c2)c1	0	36.1	0	100.4	46.4	14.9	-	-	UPR CHOP confirm=0;UPR XBP1 confirm=0
Cc1cccc(CS(=O)(=O)c2ncc(Cl)c(C(=O)Nc3c(C)cccc3C)n2)c1	0	0	0	-	0	0	-	-
Cc1ccc(-c2csc(NC(=O)CSc3nnc4c(n3)[nH]c3ccccc34)n2)cc1	0	-	88	101	-	21	0	56
COc1cc([N+](=O)[O-])cc(/C=N/NC(=O)c2ccc(NC(=O)c3ccc(C)cc3)cc2)c1O	0	38	112	105	49	21	0	0	UPR CHOP confirm=64;UPR XBP1 confirm=44
Cc1c(C(=O)N2CCN(c3ncccn3)CC2)oc2ccc(Cl)cc12	0	0	0	-	0	0	-	-
O=C(CN1CCN(Cc2ccc(F)cc2Cl)CC1)NCc1ccccc1	0	0	0	-	0	0	-	-
COc1ccc(NCC(=O)NN=C2CCS(=O)(=O)c3ccc(F)cc32)cc1	0	0	0	-	0	0	-	-
OC(CN1CCN(c2cccc(C(F)(F)F)c2)CC1)c1c[nH]c2ccccc12 (stereo not given)	0	0	53	97	0	0	0	0	MPTP abs DR=0;MPTP cs DR=72
CCOc1ccc(Nc2cc(C)nc(-n3nc(C)cc3C)n2)cc1	0	87	0	-	105	0	-	-	UPR CHOP confirm=0
Cc1cccc(NC(=O)COc2cccc3c2CCN(C)C3=O)c1C	0	0	0	0	0	0	-	-
C=CCNC(=O)c1ccc(-c2nc(-c3ccccc3)cs2)cc1	0	0	0	0	0	0	-	-
COc1cccc(CNCCO)c1OCc1ccccc1Cl	0	0	0	0	0	0	-	-
SMILES	aDG glyco up	UPR XBP1 act	MPTP block	CHOP inhibitor	CHOP UPR activ	NR3A LBD binder	CHOP inh conf	MPTP counter	others
Cc1cc(C)c2c(c1)/C(=c1/sc3n(c1=O)CN(c1ccccc1)CN=3)C(=O)N2	0	189.7	0	81.1	102.0	0	-	-	UPR CHOP confirm=83.0;UPR XBP1 confirm=168.5
CN1CC(=O)N(CC(=O)Nc2ccc(OCc3ccccc3)cc2)C1=O	0	0	0	-	0	0	-	-
COc1ccc(NS(=O)(=O)c2ccc3oc4ccccc4c3c2)cn1	0	0	60	97	0	0	0	64
COc1ccc(NC(=O)NNC(=O)C(C)Oc2ccc3ccccc3c2)cc1 (stereo not given)	0	0	0	-	0	0	-	-
Cc1cccnc1NC(=O)CCCNC(=O)c1ccc(Cl)cc1	0	0	0	-	0	0	-	-
S=c1[nH]nc(-c2cc(-c3ccccc3)n[nH]2)n1/N=C/C(Br)=C/c1ccccc1	0	0	0	0	109	17	-	-	UPR CHOP confirm=130
CCOc1ccc(NC(=S)NCCCc2ccccc2)cc1	0	0	0	0	0	0	-	-
Cc1ccc(NC(=O)COc2cccc(Oc3ccccc3)c2)cc1S(=O)(=O)N1CCOCC1	0	0	0	-	0	0	-	-
COc1cc(NC(=O)c2ccc(C)cc2C)ccc1NC(=O)c1cc2ccccc2o1	0	148.0	0	-	56.2	0	-	-	UPR CHOP confirm=0;UPR XBP1 confirm=71.8
COCc1cc(C)nc(OCC(=O)N/N=C/c2ccc(-c3cc([N+](=O)[O-])ccc3Cl)o2)c1C#N	0	342.1	0	92.3	53.1	0	-	-	UPR CHOP confirm=70.5;UPR XBP1 confirm=276.9
O=C(Nc1ccc(OC(F)F)cc1)Nc1cccc(C(F)(F)F)c1	0	0	86	110	0	39	86	63
CCCOC(=O)c1cccc(Nc2nc(-c3cccnc3)nc3ccccc23)c1	0	32	66	96	0	0	0	73	UPR XBP1 confirm=58
O=C1NCN(c2ccccc2)C12CCN(CCCC(c1ccc(F)cc1)c1ccc(F)cc1)CC2	0	0	100	106!	0	0	123	0	MPTP abs DR=7.3;MPTP cs DR=31
O=C1C2CC3N1CCC31c3ccccc3-n3c1c2ccc3=O (stereo not given)	0	-	0	-	-	0	-	-
COc1ccc(CCN2CNc3c(c(=O)n(C)c(=O)n3C)C2)cc1	0	0	0	0	0	0	-	-
O=C(NCCNC(=O)c1cc(OCC(F)(F)F)ccc1OCC(F)(F)F)Nc1cccc(C(F)(F)F)c1	0	0	72	104	0	0	101	88

Screens: PubChem BioAssay, several laboratories
